{"source": "ChEMBL document CHEMBL3603735", "about": "(J Med Chem, 2015)", "key": {"[1]": {"target": "Neuronal acetylcholine receptor; alpha4/beta2 (Rattus norvegicus, UniProt P09483+P12390)", "sequence (P09483 whole entry)": "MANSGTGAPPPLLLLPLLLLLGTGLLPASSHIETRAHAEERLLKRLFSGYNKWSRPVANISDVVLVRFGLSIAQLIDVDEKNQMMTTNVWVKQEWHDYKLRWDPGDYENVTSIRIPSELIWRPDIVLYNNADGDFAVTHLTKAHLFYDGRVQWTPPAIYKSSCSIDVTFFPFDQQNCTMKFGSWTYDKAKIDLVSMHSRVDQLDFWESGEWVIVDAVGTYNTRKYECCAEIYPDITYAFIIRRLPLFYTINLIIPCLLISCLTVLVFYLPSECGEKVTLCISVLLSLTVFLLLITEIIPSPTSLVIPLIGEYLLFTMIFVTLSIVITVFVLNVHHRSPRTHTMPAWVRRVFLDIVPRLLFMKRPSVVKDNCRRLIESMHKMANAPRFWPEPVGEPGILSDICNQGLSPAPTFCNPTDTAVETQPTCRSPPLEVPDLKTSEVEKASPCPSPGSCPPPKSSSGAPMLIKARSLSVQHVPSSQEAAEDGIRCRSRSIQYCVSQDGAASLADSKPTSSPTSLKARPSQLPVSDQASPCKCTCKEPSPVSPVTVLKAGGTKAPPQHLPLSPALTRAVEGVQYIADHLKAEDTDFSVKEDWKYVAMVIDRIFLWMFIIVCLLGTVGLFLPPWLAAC", "sequence (P12390 whole entry)": "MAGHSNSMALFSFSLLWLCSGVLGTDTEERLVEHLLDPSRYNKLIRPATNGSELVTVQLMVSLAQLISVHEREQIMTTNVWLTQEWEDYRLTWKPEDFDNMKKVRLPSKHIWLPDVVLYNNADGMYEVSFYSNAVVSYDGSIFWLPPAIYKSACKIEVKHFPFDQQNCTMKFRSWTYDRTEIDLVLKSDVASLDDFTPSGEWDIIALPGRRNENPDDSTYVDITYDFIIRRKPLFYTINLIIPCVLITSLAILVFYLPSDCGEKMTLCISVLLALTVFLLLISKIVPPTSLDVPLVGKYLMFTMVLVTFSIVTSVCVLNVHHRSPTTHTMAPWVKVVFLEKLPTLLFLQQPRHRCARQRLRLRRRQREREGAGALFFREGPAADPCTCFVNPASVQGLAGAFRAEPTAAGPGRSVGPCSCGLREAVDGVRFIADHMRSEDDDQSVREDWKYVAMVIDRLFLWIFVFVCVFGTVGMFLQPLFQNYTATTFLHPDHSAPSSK", "assay": "Displacement of [3H]epibatidine from alpha4beta2 nAChR in rat cortex membranes by liquid scintillation counting method", "assay_type": "cell membranes", "how_it_was_run": "(§1)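 Rat hippocampus (α7) or cortex (α4β2) membranes. Ki obtained by simultaneous nonlinear least-squares fitting of three saturation plus three competition binding experiments per compound per subtype.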"}, "[2]": {"target": "Neuronal acetylcholine receptor subunit alpha-7 (Rattus norvegicus, UniProt Q05941)", "sequence (Q05941 whole entry)": "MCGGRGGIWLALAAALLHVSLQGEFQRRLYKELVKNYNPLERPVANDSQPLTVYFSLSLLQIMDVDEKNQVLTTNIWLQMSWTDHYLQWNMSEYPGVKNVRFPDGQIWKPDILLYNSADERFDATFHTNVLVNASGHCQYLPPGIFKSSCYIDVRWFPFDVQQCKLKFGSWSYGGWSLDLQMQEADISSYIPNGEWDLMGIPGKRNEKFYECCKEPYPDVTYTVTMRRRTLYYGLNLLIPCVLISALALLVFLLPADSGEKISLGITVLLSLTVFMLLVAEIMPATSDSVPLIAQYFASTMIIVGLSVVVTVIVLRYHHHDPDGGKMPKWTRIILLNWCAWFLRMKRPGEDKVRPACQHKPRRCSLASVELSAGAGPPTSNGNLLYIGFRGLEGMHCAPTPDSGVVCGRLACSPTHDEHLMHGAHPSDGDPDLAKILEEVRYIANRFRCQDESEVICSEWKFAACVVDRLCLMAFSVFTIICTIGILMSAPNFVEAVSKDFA", "assay": "Displacement of [125I]]-alpha-bungarotoxin from alpha7 nAChR in rat hippocampus membranes by liquid scintillation counting method", "assay_type": "cell membranes, Membrane", "how_it_was_run": "as §1"}, "[3]": {"target": "T1, Neuronal acetylcholine receptor; alpha3/beta4 (Homo sapiens, UniProt P30926+P32297)", "T1 sequence (P30926 whole entry)": "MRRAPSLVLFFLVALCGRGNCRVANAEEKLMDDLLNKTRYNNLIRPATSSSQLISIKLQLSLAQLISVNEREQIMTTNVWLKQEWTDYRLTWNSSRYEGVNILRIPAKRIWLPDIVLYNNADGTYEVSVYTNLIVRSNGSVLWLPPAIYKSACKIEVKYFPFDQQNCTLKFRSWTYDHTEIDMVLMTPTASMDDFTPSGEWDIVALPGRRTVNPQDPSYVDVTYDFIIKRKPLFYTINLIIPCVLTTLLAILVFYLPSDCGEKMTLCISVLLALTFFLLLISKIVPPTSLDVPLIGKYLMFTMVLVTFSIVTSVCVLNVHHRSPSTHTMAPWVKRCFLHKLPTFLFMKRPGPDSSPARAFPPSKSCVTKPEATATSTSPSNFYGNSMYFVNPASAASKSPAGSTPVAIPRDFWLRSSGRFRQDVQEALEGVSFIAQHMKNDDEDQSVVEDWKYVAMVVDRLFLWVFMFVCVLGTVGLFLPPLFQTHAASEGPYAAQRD", "T1 sequence (P32297 whole entry)": "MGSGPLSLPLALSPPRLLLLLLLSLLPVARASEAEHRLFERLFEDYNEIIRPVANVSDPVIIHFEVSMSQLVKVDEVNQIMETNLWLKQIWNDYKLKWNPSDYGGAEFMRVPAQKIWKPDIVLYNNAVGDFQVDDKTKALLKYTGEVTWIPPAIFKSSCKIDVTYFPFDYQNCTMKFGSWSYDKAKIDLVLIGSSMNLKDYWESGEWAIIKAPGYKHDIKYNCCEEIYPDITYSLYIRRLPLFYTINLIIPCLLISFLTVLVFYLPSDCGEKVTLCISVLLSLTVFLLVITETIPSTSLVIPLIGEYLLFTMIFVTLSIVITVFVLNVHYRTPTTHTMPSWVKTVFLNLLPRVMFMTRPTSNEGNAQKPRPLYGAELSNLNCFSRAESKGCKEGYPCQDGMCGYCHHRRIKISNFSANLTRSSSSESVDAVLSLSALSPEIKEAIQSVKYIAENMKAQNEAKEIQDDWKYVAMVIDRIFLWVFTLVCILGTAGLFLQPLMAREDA", "assay": "Displacement of [3H]epibatidine from human alpha3beta4 nAChR expressed in HEK293 cell membranes by liquid scintillation counting method", "how_it_was_run": "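Competition against [3H]epibatidine on membranes of human α3β4-transfected cells. Ki obtained by simultaneously fitting three independent saturation and three competition experiments per compound with nonlinear least squares.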"}, "[4]": {"target": "T2, Neuronal acetylcholine receptor; alpha4/beta2 (Homo sapiens, UniProt P17787+P43681)", "T2 sequence (P17787 whole entry)": "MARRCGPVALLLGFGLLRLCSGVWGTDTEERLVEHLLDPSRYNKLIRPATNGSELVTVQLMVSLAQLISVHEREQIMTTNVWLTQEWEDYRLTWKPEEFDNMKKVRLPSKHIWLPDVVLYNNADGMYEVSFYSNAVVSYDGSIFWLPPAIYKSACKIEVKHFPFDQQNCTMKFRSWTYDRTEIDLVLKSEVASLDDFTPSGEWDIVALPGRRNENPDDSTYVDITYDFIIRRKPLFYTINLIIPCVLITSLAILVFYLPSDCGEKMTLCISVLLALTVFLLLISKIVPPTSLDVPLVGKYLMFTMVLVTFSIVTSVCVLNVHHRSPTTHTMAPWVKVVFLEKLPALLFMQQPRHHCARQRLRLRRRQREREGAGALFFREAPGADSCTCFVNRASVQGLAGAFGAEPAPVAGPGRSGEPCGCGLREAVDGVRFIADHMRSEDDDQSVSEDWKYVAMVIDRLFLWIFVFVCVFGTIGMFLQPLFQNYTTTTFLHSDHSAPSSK", "T2 sequence (P43681 whole entry)": "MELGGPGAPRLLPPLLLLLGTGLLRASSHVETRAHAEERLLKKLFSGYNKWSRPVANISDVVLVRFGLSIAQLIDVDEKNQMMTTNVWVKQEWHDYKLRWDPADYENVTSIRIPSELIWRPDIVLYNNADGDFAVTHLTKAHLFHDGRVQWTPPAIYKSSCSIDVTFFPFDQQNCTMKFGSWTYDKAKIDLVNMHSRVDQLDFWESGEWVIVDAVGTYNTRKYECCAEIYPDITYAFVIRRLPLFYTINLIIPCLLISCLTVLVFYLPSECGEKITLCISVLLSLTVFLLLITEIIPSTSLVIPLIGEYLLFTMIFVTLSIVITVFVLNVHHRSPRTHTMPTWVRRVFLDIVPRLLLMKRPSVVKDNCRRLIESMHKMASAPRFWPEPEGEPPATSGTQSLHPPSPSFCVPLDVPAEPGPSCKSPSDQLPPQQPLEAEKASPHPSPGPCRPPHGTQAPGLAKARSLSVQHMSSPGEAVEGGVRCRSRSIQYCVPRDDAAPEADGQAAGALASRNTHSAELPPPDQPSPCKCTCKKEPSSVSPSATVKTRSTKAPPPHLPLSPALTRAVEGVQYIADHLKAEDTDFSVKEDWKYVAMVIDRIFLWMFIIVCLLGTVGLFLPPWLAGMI", "assay": "Agonist activity at human alpha4beta2 nAChR expressed in rat GH4C1 cells assessed as induction of peak current amplitude at holding potential of -70 mV by whole-cell patch clamp assay relative to acetylcholine", "assay_type": "cell-based", "settings": "GH4-C1", "how_it_was_run": "(§2)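 Human α3β4 or α4β2 nAChR transiently transfected into rat anterior pituitary GH4C1 cells (0.5 μg each subunit cDNA, magnetofection). Whole-cell patch clamp at −70 mV holding potential, with gravity-driven fast perfusion. Agonist concentrations applied sequentially. Peak currents normalized to 1 mM ACh on the same cell. EC50, Imax and nH from Hill equation fit.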"}, "[5]": {"target": "T1, Neuronal acetylcholine receptor; alpha3/beta4", "assay": "Agonist activity at human alpha3beta4 nAChR expressed in rat GH4C1 cells assessed as induction of peak current amplitude at holding potential of -70 mV by whole-cell patch clamp assay relative to acetylcholine", "assay_type": "cell-based", "settings": "GH4-C1", "how_it_was_run": "as §2"}, "[6]": {"target": "T1, Neuronal acetylcholine receptor; alpha3/beta4", "assay": "Agonist activity at human alpha3beta4 nAChR expressed in rat GH4C1 cells assessed as induction of peak current amplitude at holding potential of -70 mV by whole-cell patch clamp assay", "assay_type": "cell-based, GH4-C1", "how_it_was_run": "(§3)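 Human α3β4 or α4β2 subunit cDNAs (0.5 μg each) transiently transfected into rat GH4C1 cells by magnetofection. Whole-cell voltage clamp at −70 mV, 85−90% series-resistance compensation, fast gravity-perfusion exchanger. Agonist concentrations applied sequentially; peak currents normalized to 1 mM ACh on the same cell. EC50 and nH from Hill-equation fit where possible.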"}, "[7]": {"target": "T2, Neuronal acetylcholine receptor; alpha4/beta2", "assay": "Agonist activity at human alpha4beta2 nAChR expressed in rat GH4C1 cells assessed as induction of peak current amplitude at holding potential of -70 mV by whole-cell patch clamp assay", "assay_type": "cell-based, GH4-C1", "how_it_was_run": "as §2"}, "[8]": {"target": "T2, Neuronal acetylcholine receptor; alpha4/beta2", "assay": "Selectivity index, ratio of EC50 for human alpha3beta4 nAChR expressed in rat GH4C1 cells to EC50 for human alpha4beta2 nAChR expressed in rat GH4C1 cells", "assay_type": "cell-based", "settings": "GH4-C1", "how_it_was_run": "as §3"}, "[9]": {"target": "T2, Neuronal acetylcholine receptor; alpha4/beta2", "assay": "Agonist activity at human alpha4beta2 nAChR in (alpha4)3(beta2)2 stoichiometry form relative to control", "assay_type": "protein-complex assay"}}}
{"smiles": "CN1CC[C@H]1COc1cccc(O)c1", "values": [{"measurement": "Ki", "setting": "[1]", "value": 8.5, "unit": "nM"}, {"measurement": "Ki", "setting": "[2]", "value": 29, "unit": "nM"}, {"measurement": "Ki", "setting": "[3]", "value": 102, "unit": "nM"}, {"measurement": "Imax", "setting": "[4]", "value": 131, "unit": "%"}, {"measurement": "Imax", "setting": "[5]", "value": 57, "unit": "%"}, {"measurement": "EC50", "setting": "[6]", "value": 9200, "unit": "nM"}]}
{"smiles": "COc1ccccc1OC[C@@H]1CCCN1", "values": [{"measurement": "Ki", "setting": "[1]", "value": 53500, "unit": "nM"}, {"measurement": "Ki", "setting": "[3]", "value": 3600, "unit": "nM"}]}
{"smiles": "C[C@@H](Oc1cccc(O)c1)[C@@H]1CCCN1C", "note": "(racemic)", "values": [{"measurement": "Ki", "setting": "[1]", "value": 11.1, "unit": "nM"}, {"measurement": "Ki", "setting": "[2]", "value": 57, "unit": "nM"}, {"measurement": "Ki", "setting": "[3]", "value": 257, "unit": "nM"}]}
{"smiles": "COc1ccncc1OC[C@@H]1CCCN1C", "values": [{"measurement": "Ki", "setting": "[1]", "value": 255, "unit": "nM"}, {"measurement": "Ki", "setting": "[2]", "value": 9400, "unit": "nM"}, {"measurement": "Ki", "setting": "[3]", "value": 2100, "unit": "nM"}]}
{"smiles": "CN1CCC[C@H]1[C@@H]1COc2ccc(O)cc2O1", "values": [{"measurement": "Imax", "setting": "[4]", "value": 29, "unit": "%"}, {"measurement": "EC50", "setting": "[7]", "value": 300, "unit": "nM"}, {"measurement": "Imax", "setting": "[5]", "value": 28, "unit": "%"}, {"measurement": "EC50", "setting": "[6]", "value": 17000, "unit": "nM"}, {"measurement": "Ratio EC50", "setting": "[8]", "value": 57}]}
{"smiles": "c1ccc(OC[C@@H]2CCN2)cc1", "values": [{"measurement": "Ki", "setting": "[1]", "value": 52, "unit": "nM"}]}
{"smiles": "COc1ccccc1OC[C@@H]1CCCN1C", "values": [{"measurement": "Ki", "setting": "[1]", "value": 9400, "unit": "nM"}, {"measurement": "Ki", "setting": "[3]", "value": 749, "unit": "nM"}]}
{"smiles": "CN1CC[C@H]1COc1ccccc1", "values": [{"measurement": "Ki", "setting": "[1]", "value": 101, "unit": "nM"}]}
{"smiles": "CC(Oc1ccccc1)C1CCCN1C", "note": "(mixture of isomers)", "values": [{"measurement": "Ki", "setting": "[1]", "value": 4590, "unit": "nM"}, {"measurement": "Ki", "setting": "[2]", "value": 8900, "unit": "nM"}, {"measurement": "Ki", "setting": "[3]", "value": 1400, "unit": "nM"}]}
{"smiles": "CN1CCC[C@H]1COc1cccc(O)c1", "values": [{"measurement": "Ki", "setting": "[1]", "value": 1.1, "unit": "nM"}, {"measurement": "Ki", "setting": "[2]", "value": 119, "unit": "nM"}, {"measurement": "Ki", "setting": "[3]", "value": 74, "unit": "nM"}, {"measurement": "Imax", "setting": "[4]", "value": 162, "unit": "%"}, {"measurement": "EC50", "setting": "[7]", "value": 4400, "unit": "nM"}, {"measurement": "Imax", "setting": "[5]", "value": 85, "unit": "%"}, {"measurement": "EC50", "setting": "[6]", "value": 9000, "unit": "nM"}]}
{"smiles": "COc1ncccc1OC[C@@H]1CCCN1C", "values": [{"measurement": "Ki", "setting": "[1]", "value": 7280, "unit": "nM"}, {"measurement": "Ki", "setting": "[3]", "value": 793, "unit": "nM"}]}
{"smiles": "C[C@@H](Oc1ccccc1)[C@@H]1CCCN1C", "note": "(racemic)", "values": [{"measurement": "Ki", "setting": "[1]", "value": 1550, "unit": "nM"}, {"measurement": "Ki", "setting": "[2]", "value": 15200, "unit": "nM"}, {"measurement": "Ki", "setting": "[3]", "value": 1300, "unit": "nM"}]}
{"smiles": "COc1ccc(O)cc1OC[C@@H]1CCCN1C", "values": [{"measurement": "Ki", "setting": "[1]", "value": 18.9, "unit": "nM"}, {"measurement": "Ki", "setting": "[2]", "value": 1150, "unit": "nM"}, {"measurement": "Ki", "setting": "[3]", "value": 271, "unit": "nM"}, {"measurement": "Imax", "setting": "[4]", "value": 17, "unit": "%"}, {"measurement": "Imax", "setting": "[5]", "value": 7, "unit": "%"}]}
{"smiles": "C[C@@H](Oc1cccnc1)[C@@H]1CCCN1C", "note": "(racemic)", "values": [{"measurement": "Ki", "setting": "[1]", "value": 27, "unit": "nM"}, {"measurement": "Ki", "setting": "[2]", "value": 388, "unit": "nM"}, {"measurement": "Ki", "setting": "[3]", "value": 5000, "unit": "nM"}, {"measurement": "Imax", "setting": "[4]", "value": 39, "unit": "%"}, {"measurement": "EC50", "setting": "[7]", "value": 13, "unit": "nM"}, {"measurement": "Imax", "setting": "[5]", "value": 7, "unit": "%"}]}
{"smiles": "C[C@H](Oc1cccc(O)c1)[C@@H]1CCCN1C", "values": [{"measurement": "Ki", "setting": "[1]", "value": 192, "unit": "nM"}, {"measurement": "Ki", "setting": "[2]", "value": 743, "unit": "nM"}, {"measurement": "Ki", "setting": "[3]", "value": 752, "unit": "nM"}]}
{"smiles": "COc1ncccc1OC[C@@H]1CCCN1", "values": [{"measurement": "Ki", "setting": "[1]", "value": 8960, "unit": "nM"}, {"measurement": "Ki", "setting": "[3]", "value": 5300, "unit": "nM"}]}
{"smiles": "Oc1cccc(OC[C@@H]2CCCN2)c1", "values": [{"measurement": "Ki", "setting": "[1]", "value": 407, "unit": "nM"}, {"measurement": "Ki", "setting": "[2]", "value": 212, "unit": "nM"}, {"measurement": "Ki", "setting": "[3]", "value": 3800, "unit": "nM"}]}
{"smiles": "Oc1cncc(OC[C@@H]2CCCN2)c1", "values": [{"measurement": "Ki", "setting": "[1]", "value": 2.5, "unit": "nM"}, {"measurement": "Ki", "setting": "[2]", "value": 3500, "unit": "nM"}, {"measurement": "Ki", "setting": "[3]", "value": 100, "unit": "nM"}]}
{"smiles": "C[C@H](Oc1cccnc1)[C@@H]1CCCN1C", "values": [{"measurement": "Ki", "setting": "[1]", "value": 877, "unit": "nM"}, {"measurement": "Ki", "setting": "[2]", "value": 6100, "unit": "nM"}, {"measurement": "Ki", "setting": "[3]", "value": 5600, "unit": "nM"}]}
{"smiles": "Oc1cccc(OC[C@@H]2CCN2)c1", "values": [{"measurement": "Ki", "setting": "[1]", "value": 7.1, "unit": "nM"}, {"measurement": "Ki", "setting": "[2]", "value": 1200, "unit": "nM"}, {"measurement": "Ki", "setting": "[3]", "value": 40, "unit": "nM"}]}
{"smiles": "CN1CCC[C@H]1COc1cncc(O)c1", "values": [{"measurement": "Ki", "setting": "[1]", "value": 3.7, "unit": "nM"}, {"measurement": "Ki", "setting": "[2]", "value": 321, "unit": "nM"}, {"measurement": "Ki", "setting": "[3]", "value": 235, "unit": "nM"}, {"measurement": "Imax", "setting": "[4]", "value": 661, "unit": "%"}, {"measurement": "EC50", "setting": "[7]", "value": 73000, "unit": "nM"}, {"measurement": "Imax", "setting": "[5]", "value": 15, "unit": "%"}]}
{"smiles": "OCCCCC#Cc1cncc(OC[C@@H]2CCN2)c1", "values": [{"measurement": "Imax", "setting": "[4]", "value": 39, "unit": "%"}, {"measurement": "EC50", "setting": "[7]", "value": 0.27, "unit": "nM"}, {"measurement": "Imax", "setting": "[5]", "value": 24, "unit": "%"}, {"measurement": "Efficacy", "setting": "[9]", "value": 6, "unit": "%"}]}
{"smiles": "COc1ccc(O)cc1OC[C@@H]1CCCN1", "values": [{"measurement": "Ki", "setting": "[1]", "value": 1080, "unit": "nM"}, {"measurement": "Ki", "setting": "[3]", "value": 7700, "unit": "nM"}]}
{"smiles": "COc1ccncc1OC[C@@H]1CCCN1", "values": [{"measurement": "Ki", "setting": "[1]", "value": 613, "unit": "nM"}, {"measurement": "Ki", "setting": "[2]", "value": 21500, "unit": "nM"}, {"measurement": "Ki", "setting": "[3]", "value": 2900, "unit": "nM"}]}
